The values that follow come from ChEMBL document CHEMBL4765376, “Discovery of an Orally Available Diazabicyclooctane Inhibitor (ETX0282) of Class A, C, and D Serine β-Lactamases” (J Med Chem, 2020).

Values after ≈ are worked out from the molar mass of the structure shown. Active and inactive are the calls of the source. No cut-off for these calls is given here.

A short description of data set [1]: Stability of compound in phosphate buffer assessed as half-life at pH 7.4. The data set is classed as physicochemical. The essentials: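 Compound at 10 μM in potassium phosphate buffer pH 7.4 at 37 °C without S9. Sampled at 0 to 60 min and measured by LC/MS/MS. Half-life from the first-order log-linear depletion slope.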
A short description of data set [2]: Metabolic stability in human liver S9 fraction assessed as half-life at 10 uM up to 60 mins by LC/MS/MS analysis. The data set is classed as ADME, subcellular. Summed up: (§1)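 S9 fraction at 0.8 mg/mL protein in 100 mM potassium phosphate pH 7.4, preincubated 5 min at 37 °C, then compound added at 10 μM final. Aliquots taken at 0, 2, 5, 10, 20, 40 and 60 min, quenched in acetonitrile with internal standard, and prodrug measured by LC/MS/MS. First-order half-life taken from the log-linear depletion slope.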

A short description of data set [3]: Metabolic stability in human intestinal S9 fraction assessed as half-life at 10 uM up to 60 mins by LC/MS/MS analysis. The data set is classed as ADME, subcellular, Intestine. The essentials:
as §1

Data set [4] in a line: Metabolic stability in rat intestinal S9 fraction assessed as half-life at 10 uM up to 60 mins by LC/MS/MS analysis. The data set is classed as ADME, subcellular, Intestine. The essentials: as §1
Data set [5] can be described thus: Oral bioavailability in Sprague-Dawley rat at 10 mg/kg by LC/MS/MS analysis. The data set is classed as ADME, organism-based. To be noted: in vivo. Summed up: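 Jugular vein-cannulated male Sprague Dawley rats (180–200 g, n = 3/route). Intravenous arm: active acid at 10 mg/kg in 0.9% saline, plasma sampled 0.08–8 h. Oral arm: prodrug at a dose equivalent to 10 mg/kg acid in 25:75 PEG 400/WFI, plasma sampled 0.25–24 h. Levels by LC/MS/MS; F = (AUCpo/AUCiv) × 100.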

The nature of data set [6]: Metabolic stability in rat liver S9 fraction assessed as half-life at 10 uM up to 60 mins by LC/MS/MS analysis. The data set is classed as ADME, subcellular. The essentials: as §1
For data set [7], the system named is Klebsiella oxytoca. Put plainly: Antibacterial activity against Klebsiella oxytoca ARC 5389 carbapenem resistant clinical isolates assessed as reduction in bacterial growth by CLSI based broth dilution method. The data set is classed as functional. The essentials: (§2)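 Broth microdilution per CLSI in cation-adjusted Mueller–Hinton broth against drug-resistant clinical isolates; MIC read as the lowest concentration preventing bacterial growth.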

In data set [8] the test system is Klebsiella pneumoniae. Put plainly: Antibacterial activity against Klebsiella pneumoniae ARC 6107 carbapenem resistant clinical isolates assessed as reduction in bacterial growth by CLSI based broth dilution method. The data set is classed as functional. Summed up:
as §2
A general note: Broth dilution looks for growth in wells or tubes with falling amounts of substance.

For data set [9], the system named is Enterobacter cloacae. The experiment in a line: Antibacterial activity against Enterobacter cloacae ARC 6049 drug resistant clinical isolates assessed as reduction in bacterial growth by CLSI based broth dilution method. The data set is classed as functional. The essentials: as §2
Data set [10] has as its system Enterobacter cloacae. Put plainly: Antibacterial activity against Enterobacter cloacae ARC 6055 drug resistant clinical isolates assessed as reduction in bacterial growth by CLSI based broth dilution method. The data set is classed as functional. The essentials:
as §2

For data set [11], the system named is Citrobacter freundii. Put plainly: Antibacterial activity against Citrobacter freundii ARC 3518 carbapenem resistant clinical isolates assessed as reduction in bacterial growth by CLSI based broth dilution method. The data set is classed as functional. The essentials:
as §2

In data set [12] the test system is Klebsiella pneumoniae. The experiment in a line: Antibacterial activity against Klebsiella pneumoniae ARC 6088 carbapenem-resistant clinical isolates assessed as reduction in bacterial growth by CLSI based broth dilution method. The data set is classed as functional. Summed up:
as §2

For data set [13], the system named is Klebsiella pneumoniae. Put plainly: Antibacterial activity against Klebsiella pneumoniae ARC 6098 drug resistant clinical isolates assessed as reduction in bacterial growth by CLSI based broth dilution method. The data set is classed as functional. Summed up: as §2
Data set [14] deals with Escherichia coli. The experiment in a line: In vivo antibacterial activity against multidrug-resistant Escherichia coli ARC 2687 infected in CD-1 mouse model of neutropenic thigh infection assessed as colony forming unit at 50 mg/kg, po administered at 6 hrs interval. The data set is classed as functional, organism-based. Summed up:
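Female CD-1 mice (20–22 g, 3/arm) made neutropenic with ip cyclophosphamide, 150 mg/kg on day −4 and 100 mg/kg on day −1. Each thigh received an im inoculum of 5.5 × 10^6–1.6 × 10^7 CFU from saline suspension (OD625 0.1, diluted). Dosing began 2 h post-infection, q6h. Oral agents were given in 0.5% HPMC/0.1% Tween 80; meropenem was given sc in water. Thighs were taken at 24 h, homogenized and plated on TSA (35 °C overnight) for CFU counts.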

The subject of data set [15] is Klebsiella pneumoniae. Put plainly: Antibacterial activity against Klebsiella pneumoniae ARC561 assessed as reduction in bacterial growth by CLSI based broth dilution method. The data set is classed as functional. The essentials: (§3)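 Broth microdilution in CAMHB following CLSI.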
Data set [16] concerns Klebsiella pneumoniae. Put plainly: Antibacterial activity against Klebsiella pneumoniae ARC 6082 drug resistant clinical isolates assessed as reduction in bacterial growth by CLSI based broth dilution method. The data set is classed as functional. The essentials:
as §2

Data set [17] relates to Escherichia coli. Put plainly: Antibacterial activity against Escherichia coli ARC3627 assessed as reduction in bacterial growth by CLSI based broth dilution method. The data set is classed as functional. Summed up: as §3

On to `CCOC(=O)[C@H](F)ON1C(=O)N2C[C@H]1C=C(C)[C@H]2C(=O)NCCS(N)(=O)=O`, for which the half-life (commonly the time in which the quantity being followed falls by half) in data set [1] came out at 26 min. The half-life at 10 µM worked out at 9.9 min in data set [2], 22 min in data set [3], 20 min in data set [4] and 10 min in data set [6]. In data set [5], the bioavailability (usually dose-corrected exposure relative to a reference, in per cent) came to 4%.

For `COCC1=C(C(=O)O)N2C(=O)[C@@H](NC(=O)/C(=N\OC)c3csc(N)n3)[C@H]2SC1` [CEFPODOXIME], the MIC in [7], in data set [8], in data set [9], in [10], in data set [11] and in data set [12] was > 64 µg/mL in each case. The MIC (as a rule, the lowest concentration that inhibits growth of the organism) in data set [13] was > 64 µg/mL; in data set [15], 32 µg/mL (≈ 74.9 µM); in [16] it was > 64 µg/mL; in data set [17], > 64 µg/mL. For the same compound, the outcome in data set [14] was inactive.
